Source: PubChem
MrgX1 PAM: human MrgX1 positive allosteric modulation, primary screen. Q96LB2. MrgX1-HEK293, Fluo-4 calcium flux, FDSS; stronger effect = higher value. B-score at 10 µM. actives 0.63% (n = 310,000). AID 588675;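 active means plate-corrected calcium response at least 3 library SD above typical, normal starting fluorescence, not activating the receptor alone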;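 further: compound read alongside a low EC10 to EC30 dose of BAM8-22 agonist; peak minus trough fluorescence over baseline measured at the second addition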
Target sequence (Q96LB2 whole entry, looked up): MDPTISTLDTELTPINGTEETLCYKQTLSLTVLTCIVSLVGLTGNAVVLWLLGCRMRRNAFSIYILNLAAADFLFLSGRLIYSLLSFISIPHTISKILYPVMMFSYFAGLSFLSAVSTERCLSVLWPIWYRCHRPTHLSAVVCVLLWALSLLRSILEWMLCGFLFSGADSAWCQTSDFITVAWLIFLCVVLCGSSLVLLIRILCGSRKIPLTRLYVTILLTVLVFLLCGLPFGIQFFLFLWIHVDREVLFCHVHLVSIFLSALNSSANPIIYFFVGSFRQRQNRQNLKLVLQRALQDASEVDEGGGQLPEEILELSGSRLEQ
RGS4 inh: inhibitors of human RGS4; P49798; HEK293 M3R/RGS4 inducible, Fluo-4 calcium flux; stronger effect = higher value; triggered by carbachol at its EC20; B-score at 10 µM; actives 0.45% (n = 310,000);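 active means B-score, a plate-corrected calcium signal, over three deviations above library mean, with baseline fluorescence within five deviations of library mean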;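 further: RGS4 expression induced by doxycycline in cells with stable M3 receptor; B-score is computed from the integrated fluorescence ratio over baseline after carbachol; higher B-score means a larger calcium signal and so more RGS4 inhibition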
Target sequence (P49798 whole entry, looked up): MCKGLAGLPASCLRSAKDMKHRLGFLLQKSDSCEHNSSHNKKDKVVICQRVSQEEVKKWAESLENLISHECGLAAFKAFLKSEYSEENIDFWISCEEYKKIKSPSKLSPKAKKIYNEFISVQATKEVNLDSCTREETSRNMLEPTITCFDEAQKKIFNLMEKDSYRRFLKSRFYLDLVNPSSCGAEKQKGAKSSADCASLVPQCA
MrgX1 antag: blocks BAM8-22 activation of human MrgX1 receptor. Q96LB2. MRGX1-HEK293 calcium flux, Fluo-4, BAM8-22 antagonism; stronger effect = lower value. B-score at 10 µM. actives 1.3% (n = 310,000). AID 588676;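 active means calcium-response B-score plate-corrected more than 3 library SD below zero, starting fluorescence within 5 deviations, no agonist response on first addition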;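 further: peak minus trough fluorescence over baseline after final BAM8-22 challenge near maximal dose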
RGS4 pot: RGS4 potentiation or activation; actives 0.92% (n = 310,000); B-score at 10 µM; HEK293 M3R/inducible RGS4, carbachol calcium flux Fluo4; stronger effect = lower value;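 active means B-score of the integrated calcium signal more than 4 SD below the library mean, with starting fluorescence not abnormally high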;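 further: negative B-score means reduced calcium response which marks RGS4 activation or potentiation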
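Reagent: ECmax carbachol challenge; Test system: M3R-expressing HEK293 line, RGS4 induced by doxycycline; Schedule: overnight RGS4 induction, 30 min dye load 37 °C, 20 min compound RT; Detection: calcium dye Fluo4 fluorescence; Read-out: Agonist-evoked peak-minus-minimum fluorescence over baseline, integrated ratio, B score.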
MrgX1 agonist: human MrgX1 receptor agonism, primary screen; Q96LB2; MrgX1-HEK293 cells, Fluo-4 calcium fluorescence, agonist mode; stronger effect = higher value; B-score at 10 µM; actives 0.44% (n = 310,000);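 active means calcium response B-score plate-corrected fluorescence ratio at least 3 library SD, with starting fluorescence B-score inside 5 SD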
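times = overnight plating, then 30 min 37 °C plus 30 min room-temperature dye loading | assay system = stable human MrgX1 HEK293 cell line | input = fifteen thousand cells per well | signal = kinetic calcium dye fluorescence, Fluo-4 NW | dosing = compound delivered in addition one of three | read-out = B-scored fluorescence response ratio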
RGS4 block valid: RGS4 inhibitor validation; shares compounds with RGS4 inh; HEK293 M3R/RGS4, carbachol calcium Fluo-4 fluorescence; carbachol added at its EC20; 0 = buffer wells, 100 = carbachol control; calcium response, % at 10 µM; actives 65% (n = 1,700);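 active means duplicate-averaged calcium response above the buffer-only control mean plus 5 SD of those controls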;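 further: integrated fluorescence ratio F max minus min over baseline F0; higher response in RGS4-induced cells means RGS4 inhibition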
M3R Ca ctr: checks RGS4 inhibitor effects in non-induced HEK293 M3R cells | activity (percent), % at 10 µM | actives 20% (n = 1,900) | shares compounds with RGS4 inh | carbachol calcium Fluo-4; submaximal (EC20) carbachol stimulus; buffer wells 0%, carbachol control wells 100% | AID 493000; call rule not given here;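 further: RGS4 induction absent so cells express M3R without RGS4; higher means more calcium signal and flags a non-specific hit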
M3R basal Ca ctr: second RGS4 inhibitor counter-screen in uninduced cells lacking carbachol. calcium response (agonist-mode artifact), % at 10 µM. HEK293 M3R/RGS4 non-induced, Fluo-4 calcium, no carbachol; normalised: buffer wells 0%, carbachol wells 100%. actives 22% (n = 1,900). AID 493001. shares compounds with RGS4 inh;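 active means duplicate-averaged calcium rise in uninduced cells above buffer wells' mean plus 5 SD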
* = called active by the depositor; i = inactive; x = not tested or not shown. Compounds with a hit are over-represented: about 3.5% of the library has one in this group of screens.

SMILES | MrgX1 PAM | RGS4 inh | MrgX1 antag | RGS4 pot | MrgX1 agonist | RGS4 block valid | M3R Ca ctr | M3R basal Ca ctr
CCOc1ccc(C(=O)CC(Sc2ccc(C)cc2)C(=O)O)cc1 (centres undefined) | i | i | i | i | i | i | i | i
COc1ccc(-c2csc(Nc3cc(C)ccn3)n2)cc1C | i | 9.8* | i | i | i | 34%* | 39%* | i
CCc1ccccc1-n1ncc(C(=O)Nc2ccccc2OC)c1C | i | 7.4* | i | i | i | i | i | 32%*
C/C(=N\N=C(/N)SC1CC(=O)N(c2ccc(Cl)cc2)C1=O)c1cccs1 (centres undefined) | i | 8.7* | i | i | i | 5.0%* | 40%* | i
CC(C)(C)OC(=O)NNC(=O)c1cccs1 | i | i | i | i | i | x | x | x
COc1ccc(/C=C2\CCCC3C2=NN(C(=O)CSc2ncn[nH]2)C3c2ccc(OC)cc2)cc1 (centres undefined) | i | i | i | i | i | x | i | i
Cc1cc(C)cc(-n2c(C)cc(/C=N/NC(=O)c3ccncc3)c2C)c1 | i | i | i | i | i | x | x | x
CCCCS(=O)(=O)N1CCCC(C(=O)Oc2ccc(Cl)cc2)C1 (centres undefined) | i | i | i | i | i | x | x | x
Clc1ccc2[nH]c3c(c2c1)CCc1cn[nH]c1-3 | i | 11* | i | i | i | 75%* | 40%* | 27%*
Cc1cc(C)n(-c2cc(C(C)(C)C)nc3c(-c4ccc(Cl)cc4)cnn23)n1 | i | 8.6* | i | i | i | 33%* | i | i
COc1ccc(-c2sc3ccc(OC)cc3c2C#CCCO)cc1 | i | i | i | i | i | i | i | i
O=C(CSc1ncn(-c2ccccc2)n1)Nc1ccc(Br)cn1 | i | i | i | i | i | x | x | x
OC1CCN(c2c3c(nc4cc(-c5cccc(F)c5)nn24)CCCC3)CC1 | i | i | i | i | i | x | x | x
CC1=C(C(=O)c2ccccc2)C(c2cccc([N+](=O)[O-])c2)NC(=S)N1 (centres undefined) | i | 10* | i | i | i | 23%* | 33%* | i
NS(=O)(=O)c1ccc(NC(=O)c2cc(-c3cc(Cl)ccc3O)n[nH]2)cc1 | i | i | i | i | i | x | x | x
CCOC(=O)C[C@H]1c2cc(C(F)(F)F)ccc2S(=O)(=O)N1C(C)C | i | i | i | i | i | x | x | x
COC(=O)c1nn(C23CC4CC(CC(C4)C2)C3)c2c1C(=O)N(c1ccc(F)cc1)C2=O | i | i | i | i | i | i | i | i
CCCOc1ccc(C(=O)CCN2CCCCC2)cc1 | i | i | i | i | i | i | i | 12%*
C=CCn1c(O)c(C2=c3ccccc3=NC2=O)c2ccccc21 | i | 5.6* | i | i | i | 12%* | 33%* | 22%*
COc1ccc(-c2noc(CN(C)C(=O)c3ccoc3C)n2)cc1 | i | i | i | i | i | x | x | x
O=C(O)Cn1cc(/C=C/[N+](=O)[O-])c2ccccc21 | i | i | i | i | i | x | x | x
Cc1cccc(C(=O)NCCNc2nc3cc(C)c(C)cc3cc2C)c1 | i | i | i | i | i | i | i | i
COc1ccccc1NC(=O)CC1S/C(=N/N=C2\CCCc3ccccc32)NC1=O (centres undefined) | i | 6.1* | i | i | i | 60%* | 62%* | i
O=C(/C=C/c1ccc(F)cc1)Nc1ccc(S(=O)(=O)Nc2ncccn2)cc1 | i | i | i | i | i | i | i | 29%*
CCOC(=O)c1cc(C#N)c(SCC(=O)OC)[nH]c1=O | i | i | i | i | i | x | x | x
SMILES | MrgX1 PAM | RGS4 inh | MrgX1 antag | RGS4 pot | MrgX1 agonist | RGS4 block valid | M3R Ca ctr | M3R basal Ca ctr
Cc1ccccc1CN1C[C@@H]2C[C@@H](c3cnc(N4CCOCC4)s3)N3CCC[C@@]23C1=O | i | i | i | i | i | x | x | x
NC(=O)c1cnn2c(C(F)(F)F)cc(-c3ccccc3)nc12 | i | i | i | i | i | x | x | x
Nc1n[nH]c(C2CC2)c1N=Nc1ccc(Cl)cc1 | i | 7* | i | i | i | 6.5%* | i | i
Cc1ccc(/C=C/c2nc3ccccc3[nH]2)o1 | i | 14* | i | i | i | i | i | i
O=C(CSc1nnnn1-c1cccc(Cl)c1)Nc1ccc2c(c1)CCC2 | i | i | i | i | i | x | x | x
O=C(NC(C(=O)N/N=C/c1c2ccccc2cc2ccccc12)c1n[nH]c(=O)c2ccccc12)c1ccccc1 (centres undefined) | i | i | i | i | i | i | i | 128%*
O=C1c2cccc3cc([N+](=O)[O-])cc(c23)C(=O)N1c1ccccc1O | i | 5.1* | i | i | i | 14%* | i | i
O=C(NC(C(=O)N/N=C/c1ccccc1)c1n[nH]c(=O)c2ccccc12)c1ccccc1 (centres undefined) | i | i | i | i | i | i | i | 10%*
O=C1Nc2ccccc2/C1=C/C(=O)c1cccs1 | i | 7.1* | i | i | i | 14%* | i | i
O=C(OCc1nc2scc(-c3ccccc3)c2c(=O)[nH]1)c1cc(Cl)ccc1[N+](=O)[O-] | i | 6.2* | i | i | i | 24%* | i | i
O=C(Nc1ccc2ccccc2c1)C(=O)C1C(=O)Nc2ccccc21 (centres undefined) | 6.9* | 8.1* | i | i | i | 12%* | i | i
COc1cc(/C=C2/C(=O)NN(c3ccc(Cl)cc3)C2=O)ccc1OC(=O)c1ccco1 | i | i | i | i | i | x | i | 8.5%*
Cc1cc(C)cc(C(=O)NC(CC(N)=O)c2ccc(NCCN3CCCC3)c([N+](=O)[O-])c2)c1 (centres undefined) | i | i | i | i | i | x | x | x
COc1cccc(CN(C)C(=O)CCNC(=O)c2ccc(Br)cc2)c1 | i | i | i | i | i | x | x | x
CC(=O)Nc1ccc(-c2nnc(SCC(=O)Nc3ccc4c(c3)oc3ccccc34)n2C)cc1 | i | i | i | i | i | x | i | 16%*
